Measurements published in ChEMBL document CHEMBL1157543, “Synthesis and biological evaluation of polysulfated oligosaccharide glycosides as inhibitors of angiogenesis and tumor growth” (J Med Chem, 2010).
Active and inactive are the calls of the source. The calls are words filed in the database; no cut-off is given here.

Tests used:
[1] = test system: Plasma; assay: Anticoagulant activity in human plasma assessed as activated partial thromboplastin time; type: functional
How it was run: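 Pooled normal human plasma spiked with compound in PBS at 0.1 mg/mL (methods give a 0–100 μg/mL range); APTT elevation measured. Normal range 26–36 s. Values are means of two determinations.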

[2] = test system: Plasma; assay: Anticoagulant activity in human plasma by heptest; type: functional
How it was run: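 Heptest clot assay. Plasma (centrifuged 1800g, 10 min, used within 30 min) incubated with compound 2 min at 37 °C. Factor Xa added, 2 min at 37 °C, then clotting started with Recalmix; read on a ball coagulometer. Normal range 13–20 s; means of two determinations.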

[3] = test system: HUVEC; assay: Antiangiogenic activity against HUVEC assessed as inhibition of endothelial cell tube formation on ECM-derived protein matrix at 100 uM by phase contrast microscopy; type: functional, cell-based; conditions: Homo sapiens
How it was run: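 HUVECs at passage 4–5 (70–80% confluent) suspended in EGM2 with all supplements except heparin at 4×10^5 cells/mL, mixed 1:1 with compound (final 10, 50, 100 μM), plated in triplicate on growth factor-reduced Matrigel. Incubated 18 h; tubes scored by phase-contrast microscopy. Untreated cells as control; one-way ANOVA with Dunnett's test.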

[4] = molecular target: T1, Heparanase (Homo sapiens, UniProt Q9Y251); assay: Inhibition of human recombinant heparanase
T1 sequence (Q9Y251 whole entry): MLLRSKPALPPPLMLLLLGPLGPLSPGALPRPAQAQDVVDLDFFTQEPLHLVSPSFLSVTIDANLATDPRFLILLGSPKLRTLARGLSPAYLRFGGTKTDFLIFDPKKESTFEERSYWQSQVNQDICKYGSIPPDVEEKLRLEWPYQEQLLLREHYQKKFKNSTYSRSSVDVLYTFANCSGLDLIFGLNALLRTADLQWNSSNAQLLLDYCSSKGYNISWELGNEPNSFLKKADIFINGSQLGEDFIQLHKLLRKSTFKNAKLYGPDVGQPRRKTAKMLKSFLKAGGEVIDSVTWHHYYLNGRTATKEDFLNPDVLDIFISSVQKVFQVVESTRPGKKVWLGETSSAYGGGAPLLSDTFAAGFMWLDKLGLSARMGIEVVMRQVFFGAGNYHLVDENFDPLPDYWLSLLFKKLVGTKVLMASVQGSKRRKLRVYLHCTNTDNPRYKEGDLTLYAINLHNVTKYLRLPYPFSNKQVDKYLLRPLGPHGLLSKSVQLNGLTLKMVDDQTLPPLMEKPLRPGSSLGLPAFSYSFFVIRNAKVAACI
How it was run: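 Recombinant human heparanase assayed by ultrafiltration with 3H-labelled heparan sulfate as substrate (Km = 1.64 μM). Ki values with standard error were derived from inhibition response curves.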

[5] = molecular target: Fibroblast growth factor 1 (Homo sapiens, UniProt P05230); assay: Binding affinity to FGF1 by surface plasmon-based solution affinity assay
How it was run: (§1)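 Surface plasmon resonance solution affinity assay on heparin-coated CM4 chips. Buffer: HBS-EP (10 mM HEPES pH 7.4, 150 mM NaCl, 3.0 mM EDTA, 0.005% polysorbate 20). Kd is the mean of at least duplicate measurements ± SD.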

[6] = molecular target: Fibroblast growth factor 2 (Homo sapiens, UniProt P09038); assay: Binding affinity to FGF2 by surface plasmon-based solution affinity assay
How it was run: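 Surface plasmon resonance solution affinity assay on heparin-coated CM4 chips. FGF-2 binding run in HBS-EP containing 300 mM NaCl. Kd is the mean of at least duplicate measurements ± SD.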

[7] = molecular target: T2, Vascular endothelial growth factor A, long form (Homo sapiens, UniProt P15692); assay: Binding affinity to VEGF by surface plasmon-based solution affinity assay; how it was run: as §1
T2 sequence (P15692 whole entry): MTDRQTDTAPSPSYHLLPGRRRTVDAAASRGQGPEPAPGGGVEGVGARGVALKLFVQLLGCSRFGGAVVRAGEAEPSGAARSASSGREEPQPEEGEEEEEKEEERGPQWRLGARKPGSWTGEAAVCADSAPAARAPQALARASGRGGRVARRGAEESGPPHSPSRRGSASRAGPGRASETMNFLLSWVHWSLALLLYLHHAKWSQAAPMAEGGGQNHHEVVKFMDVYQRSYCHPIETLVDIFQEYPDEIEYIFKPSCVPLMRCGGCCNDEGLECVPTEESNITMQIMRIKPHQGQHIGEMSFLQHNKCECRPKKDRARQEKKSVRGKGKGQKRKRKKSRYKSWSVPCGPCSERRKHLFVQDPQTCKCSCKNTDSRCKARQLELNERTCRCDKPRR

[8] = test system: HUVEC; assay: Cytotoxicity against HUVEC; type: cell-based; conditions: human
[9] = test system: Aorta; assay: Inhibition of angiogenesis in Sprague-Dawley rat aortic endothelium at 50 uM; type: functional, tissue-based
How it was run: (§2)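 Sprague-Dawley rats (2–4 months old): bisected 1 mm thoracic aortic rings embedded in Matrigel in EBM-2 with 2% FCS, no heparin. Compound added in triplicate, medium replenished every 48 h. Microvessel sprouting scored semiquantitatively by two assessors up to day 8. One-way ANOVA with Dunnett's test.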

[10] = Toxicity in rat aortic endothelium assessed as microvessel sprouts at 10 and 50 uM after 6 or 7 days; type: tissue-based, Sprague-Dawley, Aorta; conditions: ex_vivo, 168 h
How it was run: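 Aortic ring viability check: on day 6 or 7, compound or medium was withdrawn and complete medium with VEGF (typically 10 ng/mL) was added for up to 7 more days. New microvessel sprouting was taken as a sign of viable tissue.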

[11] = test system: B16; assay: Antitumor activity against mouse B16 cells transplanted in C57/BL6 mouse assessed as reduction in tumor volume at 30 mg/kg for 7 days measured on day 10; type: functional; conditions: read-out: TGI
How it was run: (§3)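 B16F1 cells grown in DMEM with 10% FCS, 5×10^5 cells in PBS implanted sc between the shoulder blades of C57 mice (n = 10). From day 3, compound given sc in PBS b.i.d. for 7 days at rotating sites. Tumors measured daily as l × w; p < 0.05 taken as significant.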

[12] = test system: B16; assay: Antitumor activity against mouse B16 cells transplanted in C57/BL6 mouse assessed as reduction in tumor volume at 15 mg/kg for 7 days measured on day 10; type: functional; conditions: read-out: TGI; how it was run: as §3
[13] = Half life in Sprague-Dawley rat at 10 mg/kg, iv; type: ADME, organism-based; design: dose 10 mg/kg, route intravenous; conditions: in vivo
How it was run: (§4)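 Male Sprague-Dawley rats (n = 2 per route), cannulated the day before. Compound given at 2.8 mg/mL in PBS: iv infusion over 5 min or sc between the scapulae, nominal 10 mg/kg. Arterial blood sampled up to 8 h into tubes with protease inhibitor, KF and EDTA; urine collected to 24 h. Plasma analyzed by LC-MS; noncompartmental analysis.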

[14] = Half life in Sprague-Dawley rat at 10 mg/kg, sc; type: ADME, organism-based; design: dose 10 mg/kg, route subcutaneous; conditions: in vivo; how it was run: as §4
[15] = Plasma clearance in Sprague-Dawley rat at 10 mg/kg, iv and 10 mg/kg, sc; type: ADME, organism-based; how it was run: as §4
[16] = Apparent volume of distribution in Sprague-Dawley rat at 10 mg/kg, iv and 10 mg/kg, sc; type: ADME, organism-based; conditions: in vivo, read-out: Vz; how it was run: as §4
[17] = Bioavailability in Sprague-Dawley rat at 10 mg/kg, sc; type: ADME, organism-based; conditions: in vivo; how it was run: as §4
[18] = test system: Aorta; assay: Inhibition of angiogenesis in Sprague-Dawley rat aortic endothelium at 10 uM; type: functional, tissue-based; how it was run: as §2
[19] = test system: HUVEC; assay: Inhibition of FGF1-induced HUVEC cell proliferation; type: functional, cell-based; conditions: Homo sapiens
How it was run: (§5)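 HUVECs seeded at 1–3 × 10^3 per well in EGM with 2% FBS and gentamicin. Proliferation driven by VEGF, FGF-1 or FGF-2; compound added typically at seven concentrations (1–50 μM) in triplicate. After 70 h, MTS reagent added for 2 h and A490 read. IC50 obtained from blank-subtracted curves.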

[20] = test system: HUVEC; assay: Inhibition of FGF2-induced HUVEC cell proliferation; type: functional, cell-based; conditions: Homo sapiens; how it was run: as §5
[21] = test system: HUVEC; assay: Inhibition of VEGF-induced HUVEC cell proliferation; type: functional, cell-based; conditions: Homo sapiens; how it was run: as §5

Fibroblast growth factor 2, sequence (P09038 143-288 limits assumed): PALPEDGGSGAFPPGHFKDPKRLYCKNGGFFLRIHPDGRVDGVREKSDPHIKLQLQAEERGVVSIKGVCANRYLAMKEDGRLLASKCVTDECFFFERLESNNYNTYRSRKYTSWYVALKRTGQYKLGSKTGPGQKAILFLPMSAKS
Fibroblast growth factor 1, sequence (P05230 whole entry): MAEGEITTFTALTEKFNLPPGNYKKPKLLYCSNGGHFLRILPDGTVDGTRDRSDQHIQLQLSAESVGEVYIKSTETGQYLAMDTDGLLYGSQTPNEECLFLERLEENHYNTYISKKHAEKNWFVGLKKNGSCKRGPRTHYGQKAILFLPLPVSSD

| Compound | Activity [2] [s] | Ki [4] [nM] | Kd [5] [nM] | Kd [6] [nM] | Kd [7] [nM] | Time [1] [s] | LC50 [8] [nM] | Activity [10] | inhibition in vivo at 30 mg/kg [11] [%] | inhibition in vivo at 15 mg/kg [12] [%] | half-life [13] [h] | half-life [14] [h] | clearance [15] [mL/min/kg] | further results |
| --- | --- | --- | --- | --- | --- | --- | --- | --- | --- | --- | --- | --- | --- | --- |
| MUPARFOSTAT SODIUM | > 500 | – | – | – | – | – | – | – | – | – | – | – | – | TIME [1]: > 0.139 h; inhibition [3]: 58% |
| CCCCCCCCO[C@H]1O[C@H](COS(=O)(=O)[O-])[C@@H](OS(=O)(=O)[O-])[C@H](OS(=O)(=O)[O-])[C@@H]1O[C@H]1O[C@H](COS(=O)(=O)[O-])[C@@H](OS(=O)(=O)[O-])[C@H](O[C@H]2O[C@H](COS(=O)(=O)[O-])[C@@H](OS(=O)(=O)[O-])[C@H](O[C@H]3O[C@H](COS(=O)(=O)[O-])[C@@H](OS(=O)(=O)[O-])[C@H](O[C@H]4O[C@H](COS(=O)(=O)[O-])[C@@H](OS(=O)(=O)[O-])[C@H](OS(=O)(=O)[O-])[C@@H]4OS(=O)(=O)[O-])[C@@H]3OS(=O)(=O)[O-])[C@@H]2OS(=O)(=O)[O-])[C@@H]1OS(=O)(=O)[O-].[Na+].[Na+].[Na+].[Na+].[Na+].[Na+].[Na+].[Na+].[Na+].[Na+].[Na+].[Na+].[Na+].[Na+].[Na+].[Na+] | 124.4 | 350 | 0.161 | 82 | 1.5 | 250.8 | > 100000 | Toxic | 94 | 42 | 1.1 | 1.1 | 1.4 | Activity [9]: Active |
| CCCCCCCCO[C@H]1O[C@H](COS(=O)(=O)[O-])[C@@H](OS(=O)(=O)[O-])[C@H](OS(=O)(=O)[O-])[C@@H]1O[C@H]1O[C@H](COS(=O)(=O)[O-])[C@@H](OS(=O)(=O)[O-])[C@H](O[C@H]2O[C@H](COS(=O)(=O)[O-])[C@@H](OS(=O)(=O)[O-])[C@H](O[C@H]3O[C@H](COS(=O)(=O)[O-])[C@@H](OS(=O)(=O)[O-])[C@H](OS(=O)(=O)[O-])[C@@H]3OS(=O)(=O)[O-])[C@@H]2OS(=O)(=O)[O-])[C@@H]1OS(=O)(=O)[O-].[Na+].[Na+].[Na+].[Na+].[Na+].[Na+].[Na+].[Na+].[Na+].[Na+].[Na+].[Na+].[Na+] | 79.5 | 330 | 0.118 | 160 | 18 | 96.7 | > 100000 | Toxic | 86 | 64 | 1.7 | 1.7 | 0.2 | Vd [16]: 0.026 L/kg; bioavailability [17]: 67% |
| O=S(=O)([O-])OC[C@H]1O[C@H](OCc2ccccc2)[C@@H](O[C@H]2O[C@H](COS(=O)(=O)[O-])[C@@H](OS(=O)(=O)[O-])[C@H](O[C@H]3O[C@H](COS(=O)(=O)[O-])[C@@H](OS(=O)(=O)[O-])[C@H](O[C@H]4O[C@H](COS(=O)(=O)[O-])[C@@H](OS(=O)(=O)[O-])[C@H](OS(=O)(=O)[O-])[C@@H]4OS(=O)(=O)[O-])[C@@H]3OS(=O)(=O)[O-])[C@@H]2OS(=O)(=O)[O-])[C@@H](OS(=O)(=O)[O-])[C@@H]1OS(=O)(=O)[O-].[Na+].[Na+].[Na+].[Na+].[Na+].[Na+].[Na+].[Na+].[Na+].[Na+].[Na+].[Na+].[Na+] | 281.1 | 280 | 0.24 | 129 | 21 | 417.9 | > 100000 | Toxic | – | – | – | – | – | Activity [18]: Active; Activity [19]: Active; Activity [20]: Active; Activity [21]: Active |
